Data on one compound can be found in ChEMBL document CHEMBL1132613 (J Med Chem, 1999).

Assay [1] addresses T1, 5-hydroxytryptamine receptor 1A (Rattus norvegicus, UniProt P19327).
T1 sequence (P19327 whole entry): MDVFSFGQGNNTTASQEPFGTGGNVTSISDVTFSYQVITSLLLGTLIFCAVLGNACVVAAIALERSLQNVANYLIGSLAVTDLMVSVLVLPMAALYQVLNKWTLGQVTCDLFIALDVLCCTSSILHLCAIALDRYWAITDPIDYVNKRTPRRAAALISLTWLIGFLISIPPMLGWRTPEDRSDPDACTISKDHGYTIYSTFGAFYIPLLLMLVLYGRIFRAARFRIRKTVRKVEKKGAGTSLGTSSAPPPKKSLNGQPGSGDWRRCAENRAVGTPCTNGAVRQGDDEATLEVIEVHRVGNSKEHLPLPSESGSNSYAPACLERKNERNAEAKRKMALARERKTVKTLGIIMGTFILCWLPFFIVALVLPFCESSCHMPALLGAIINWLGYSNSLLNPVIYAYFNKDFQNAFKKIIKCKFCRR
Kind of assay: Compound was tested for the displacement of [3H]-8-OH- DPAT from rat brain 5-hydroxytryptamine 1A receptor. A digest of the protocol:
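Pooled rat hippocampal membranes were preincubated at 37 °C. Buffer was 50 mM Tris HCl pH 7.4 with 0.5 mM Na2EDTA, 10 mM MgCl2, 0.1% Na ascorbate and pargyline. 200–400 μg protein was incubated with [3H]-8-OH-DPAT for 15 min at 37 °C, then GF/C filtered and scintillation counted. Nonspecific binding was defined with 10 μM 5-HT. Triplicate tubes.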
A general note: In a radioligand displacement assay an active substance lowers the binding of a labelled ligand.

For assay [2], the system named is Rattus norvegicus. The assay can be described thus: Drug Discrimination in […] trained rats at 8.0 mg/kg dose. Format: functional. A digest of the protocol: (§1)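 Male Sprague–Dawley rats (200–220 g) in a two-lever, FR50 food-reinforced task. Rats were trained to discriminate saline from LSD tartrate (0.08 mg/kg), DOI HCl (0.4 mg/kg) or LY293284 (0.025 mg/kg) in 15-min sessions. %SDL is the share of rats making over 80% of presses on the drug lever. %D is the share failing to make 50 presses within 15 min. ED50 by Litchfield–Wilcoxon log-probit.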

In assay [3] the test system is Rattus norvegicus. Kind of assay: Percentage of animals failing to emit 50 lever presses within 15 min in rats at 2.0 mg/kg dose. Format: functional. In a few lines:
(§2)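 Two-lever drug discrimination in male Sprague–Dawley rats (200–220 g at start), trained against saline on LSD tartrate (0.08 mg/kg), DOI HCl (0.4 mg/kg) or LY293284 (0.025 mg/kg). FR50 food-pellet reinforcement, levers counterbalanced, 15-min sessions at 22–24 °C. %D is the share of tested rats not completing 50 lever presses within 15 min.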

The test system of assay [4] is Rattus norvegicus. The assay can be described thus: Percentage of animals emitting >80% of lever presses in rats at 4.0 mg/kg dose. Format: functional. In a few lines:
as §1

The target in assay [5] is 5-hydroxytryptamine receptor 2A (Homo sapiens, UniProt P28223).
For assay [6], the system named is Rattus norvegicus. Kind of assay: Drug Discrimination in […] trained rats at 4.0 mg/kg dose. Format: functional. In a few lines: as §1
In assay [7] the test system is Rattus norvegicus. The assay can be described thus: Percentage of animals emitting >80% of lever presses in rats at 2.0 mg/kg dose. Format: functional. A digest of the protocol:
as §1

The test system of assay [8] is Rattus norvegicus. Kind of assay: Percentage of animals failing to emit 50 lever presses within 15 min in rats at 4.0 mg/kg dose. Format: functional. A digest of the protocol:
as §2

Assay [9] relates to Rattus norvegicus. The assay can be described thus: Percentage of animals failing to emit 50 lever presses within 15 min in rats at 8.0 mg/kg dose. Format: functional. In a few lines:
as §2

For assay [10], the system named is Rattus norvegicus. The assay can be described thus: Drug Discrimination in […] trained rats at 0.5 mg/kg dose. Format: functional. In a few lines: as §1
The subject of assay [11] is Rattus norvegicus. Kind of assay: Percentage of animals failing to emit 50 lever presses within 15 min in rats at 1.0 mg/kg dose. Format: functional. A digest of the protocol: as §2
The subject of assay [12] is Rattus norvegicus. The assay can be described thus: Drug Discrimination in […] trained rats at 2.0 mg/kg dose. Format: functional. A digest of the protocol: as §1
The test system of assay [13] is Rattus norvegicus. Kind of assay: Percentage of animals emitting >80% of lever presses in rats at 1.0 mg/kg dose. Format: functional. A digest of the protocol: as §1
Assay [14] concerns Rattus norvegicus. The assay can be described thus: Drug Discrimination in […] trained rats at 1.0 mg/kg dose. Format: functional. In a few lines:
as §1

For assay [15], the system named is Rattus norvegicus. The assay can be described thus: Percentage of animals emitting >80% of lever presses in rats at 8.0 mg/kg dose. Format: functional. In a few lines: as §1

As a reminder, the Ki is a measure of affinity in units of concentration, obtained from inhibition or displacement. A low value points to tighter binding.

Sequence of 5-hydroxytryptamine receptor 2A (P28223 whole entry): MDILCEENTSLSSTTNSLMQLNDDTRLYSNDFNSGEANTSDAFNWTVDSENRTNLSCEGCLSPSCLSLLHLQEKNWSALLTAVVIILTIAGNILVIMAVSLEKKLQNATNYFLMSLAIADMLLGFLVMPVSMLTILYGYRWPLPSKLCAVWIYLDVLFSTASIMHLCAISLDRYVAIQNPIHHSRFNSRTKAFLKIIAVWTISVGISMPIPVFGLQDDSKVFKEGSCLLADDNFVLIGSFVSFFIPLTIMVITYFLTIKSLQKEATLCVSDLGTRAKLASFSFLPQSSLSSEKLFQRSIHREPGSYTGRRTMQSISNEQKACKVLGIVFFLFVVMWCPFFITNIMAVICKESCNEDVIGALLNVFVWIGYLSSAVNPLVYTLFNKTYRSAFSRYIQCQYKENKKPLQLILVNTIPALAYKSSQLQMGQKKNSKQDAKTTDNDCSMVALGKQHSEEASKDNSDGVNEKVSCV

Turning to `CN(C)CCc1c[nH]c2ccccc12`, the Ki came to 259 nM in assay [1] and 65 nM in assay [5]. Besides, the D in assay [2] came to 80%; in assay [3], 18%; in assay [6] it was 20%; in assay [8], 23%; in [9], 37%; in assay [10], 0%. The D in assay [11] came out at 0%; in assay [12], 20%; in [14], 11%. The SDL in [2] was 100%; in assay [4], 40%; in [6] it was 62.5%; in assay [7], 22%; in assay [10], 0%; in assay [12] it was 37.5%. In addition, the values for the SDL in [13], in assay [14] and in [15] were 37%, 20% and 83%, respectively.
